Values joined by “and” are separate entries in the source; they are usually repeats but may differ in a detail not shown here. Identical values can stand only once.
Assays:
Rattus norvegicus [1] = test: Biodistribution ratio measured as the ratio of compound present in brain to that of blood at 15 min after intravenous injection; type: ADME, organism-based; settings: 0.25 h
Outline: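 Male Sprague-Dawley rats (225-300 g) given 0.2 mL saline containing [125I]-labeled ligand (2-5 μCi, ~2200 Ci/mmol) via femoral vein under ether anesthesia; sacrificed at set times by cardiac excision. Brain and blood weighed and gamma-counted against diluted injectate; ratio taken from % dose/gram values, 3 rats per time point.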

Rattus norvegicus [2] = test: Biodistribution of compound in rats brain after an intravenous injection was measured at 2 min; type: ADME, organism-based; settings: in vivo
Outline: (§1)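 Rats (male Sprague-Dawley, 225-300 g) given the 125I ligand (2-5 μCi, ~2200 Ci/mmol) in 0.2 mL saline via the femoral vein under ether anesthesia, then killed at set times. Whole brain removed, weighed and gamma-counted. % dose/organ is taken against diluted injectate aliquots. Mean of 3 rats ± std dev.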

Rattus norvegicus [3] = test: Biodistribution of compound in rats heart after an intravenous injection was measured at 1 hr; type: ADME, organism-based; settings: in vivo
Outline: (§2)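 Male Sprague-Dawley rats (225-300 g), free access to food and water. Under ether anesthesia, given 0.2 mL saline containing 125I-labelled ligand (2-5 μCi, ~2200 Ci/mmol) into the femoral vein. Killed by cardiac excision at set times. Organs removed, weighed and gamma-counted. % dose/organ is taken against diluted injectate aliquots, with blood and muscle assumed to be 7% and 40% of body weight. Mean of 3 rats ± std dev.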

Rattus norvegicus [4] = test: Biodistribution of compound in rats kidney after an intravenous injection was measured at 15 min; type: ADME, organism-based; settings: in vivo, 0.25 h; outline: as §2
Rattus norvegicus [5] = test: Biodistribution of compound in rats liver after an intravenous injection was measured at 15 min; type: ADME, organism-based; settings: in vivo, 0.25 h; outline: as §2
Rattus norvegicus [6] = test: Biodistribution of compound in rats liver after an intravenous injection was measured at 1 hr; type: ADME, organism-based; settings: in vivo; outline: as §2
Rattus norvegicus [7] = test: Biodistribution of compound in rats liver after an intravenous injection was measured at 2 min; type: ADME, organism-based; settings: in vivo; outline: as §2
Rattus norvegicus [8] = test: Biodistribution of compound in rats lung after an intravenous injection was measured at 2 min; type: ADME, organism-based; settings: in vivo; outline: as §2
Rattus norvegicus [9] = test: Biodistribution of compound in rats thyroid after an intravenous injection was measured at 1 hr; type: ADME, organism-based, Thyroid gland; settings: in vivo; outline: as §2
Rattus norvegicus [10] = test: Regional brain distribution of compound in rats cerebellum after an intravenous injection was measured at 1 hr; type: ADME, organism-based; settings: in vivo
Outline: (§3)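 After femoral-vein injection of [125I]-labeled ligand (2-5 μCi, ~2200 Ci/mmol, 0.2 mL saline, ether anesthesia) into male Sprague-Dawley rats (225-300 g), brains were dissected into cortex, striatum and cerebellum, weighed and gamma-counted. % dose/gram calculated against diluted initial dose; regional ratio = % dose/gram of region divided by that of cerebellum.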

Rattus norvegicus [11] = test: Regional brain distribution of compound in rats cerebellum after an intravenous injection was measured at 2 min; type: ADME, organism-based; settings: in vivo; outline: as §3
Rattus norvegicus [12] = test: Regional brain distribution of compound in rats striatum after an intravenous injection was measured at 1 hr; type: ADME, organism-based; settings: in vivo; outline: as §3
Rattus norvegicus [13] = test: Regional brain distribution of compound in rats cerebellum after an intravenous injection was measured at 15 min; type: ADME, organism-based; settings: in vivo, 0.25 h; outline: as §3
Rattus norvegicus [14] = test: Regional brain distribution of compound in rats striatum after an intravenous injection was measured at 2 min; type: ADME, organism-based; settings: in vivo; outline: as §3
Rattus norvegicus [15] = test: Biodistribution of compound in rats blood after an intravenous injection was measured at 15 min; type: ADME, organism-based; settings: in vivo, 0.25 h; outline: as §2
Rattus norvegicus [16] = test: Biodistribution of compound in rats blood after an intravenous injection was measured at 1 hr; type: ADME, organism-based; settings: in vivo; outline: as §2
Rattus norvegicus [17] = test: Biodistribution of compound in rats blood after an intravenous injection was measured at 2 min; type: ADME, organism-based; settings: in vivo; outline: as §2
Rattus norvegicus [18] = test: Biodistribution of compound in rats brain after an intravenous injection was measured at 1 hr; type: ADME, organism-based; settings: in vivo; outline: as §1
Rattus norvegicus [19] = test: Biodistribution of compound in rats skin after an intravenous injection was measured at 1 hr; type: ADME, organism-based, Zone of skin; settings: in vivo; outline: as §2
Rattus norvegicus [20] = test: Biodistribution of compound in rats skin after an intravenous injection was measured at 2 min; type: ADME, organism-based, Zone of skin; settings: in vivo; outline: as §2
Rattus norvegicus [21] = test: Biodistribution of compound in rats spleen after an intravenous injection was measured at 1 hr; type: ADME, organism-based; settings: in vivo; outline: as §2

## CN1CCc2cc(Cl)c(O)cc2[C@H](c2cccc(I)c2)C1
Rattus norvegicus [1]
  Biodistribution: 5.77%
Rattus norvegicus [2]
  Biodistribution: 1.59
Rattus norvegicus [3]
  Biodistribution: 0.144
Rattus norvegicus [4]
  Biodistribution: 4.36
Rattus norvegicus [5]
  Biodistribution: 20.35
Rattus norvegicus [6]
  Biodistribution: 16.51
Rattus norvegicus [7]
  Biodistribution: 16.13
Rattus norvegicus [8]
  Biodistribution: 9.02
Rattus norvegicus [9]
  Biodistribution: 0.035
Rattus norvegicus [10]
  Biodistribution: 0.109
Rattus norvegicus [11]
  Biodistribution: 0.73
Rattus norvegicus [12]
  Biodistribution: 0.21
Rattus norvegicus [13]
  Biodistribution: 0.44
Rattus norvegicus [14]
  Biodistribution: 0.398 and 0.555
Rattus norvegicus [15]
  Biodistribution: 1.588 and 0.975
Rattus norvegicus [16]
  Biodistribution: 0.975
Rattus norvegicus [17]
  Biodistribution: 2.94
Rattus norvegicus [18]
  Biodistribution: 0.313
Rattus norvegicus [19]
  Biodistribution: 7.8
Rattus norvegicus [20]
  Biodistribution: 8.23
Rattus norvegicus [21]
  Biodistribution: 0.025

Reference: ChEMBL document CHEMBL1125639, “Synthesis and resolution of (+-)-7-chloro-8-hydroxy-1-(3'-iodophenyl)-3-methyl-2,3,4,5-tetrahydro- 1H-3- benzazepine (TISCH): a high affinity and selective iodinated ligand for CNS D1 dopamine receptor” (J Med Chem, 1991)
